According to ChEMBL document CHEMBL2417392, “Synthesis and broad spectrum antiviral evaluation of bis(POM) prodrugs of novel acyclic nucleosides” (Eur J Med Chem, 2013):

What was measured:
[1] = test system: Hepatitis C virus; test: Antiviral activity against HCV infected in Huh7 cells assessed as inhibition of viral RNA replication after 5 days by RT-PCR Assay; type: functional, Hepacivirus hominis, Huh-7
In short: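 Huh 7 Clone B cells carrying subgenomic HCV replicon RNA, seeded 3000 cells/well, compound added at 10 μM in triplicate right after seeding; 5 days at 37 °C, 5% CO2. Total RNA extracted; replicon RNA and rRNA internal control amplified by one-step multiplex real-time RT-PCR. Activity as ΔCt versus no-drug control (ΔCt 3.3 = 1-log reduction); ΔCt converted to fraction of starting material for % inhibition.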

[2] = test system: CCRF-CEM; test: Cytotoxicity against human CEM cells; type: cell-based
[3] = test system: Vero; test: Cytotoxicity against african green monkey Vero cells; type: cell-based; details: chlorocebus sabaeus
[4] = test system: PBMC; test: Cytotoxicity against human PBMC cells; type: cell-based
[5] = test system: Human immunodeficiency virus; test: Antiviral activity against HIV infected in human CEM cells assessed as inhibition of HIV-induced CEM giant cell formation after 4 days by microscopy; details: Human immunodeficiency virus 1, CCRF-CEM, 96 h
[6] = test system: Human betaherpesvirus 5; test: Antiviral activity against human Cytomegalovirus AD169 infected in HEL cells assessed as inhibition of virus-induced cytopathicity after; type: functional, organism-based; details: Human betaherpesvirus 5, AD169, HEL
[7] = test system: HEL; test: Cytotoxicity against human HEL cells after 3 days by Coulter counting method; type: cell-based; details: 72 h

Row | Compound | inhibition (INH) [1] [%] | CC50 [2] [µM] | CC50 [3] [µM] | CC50 [4] [µM] | EC50 [5] [µM] | EC90 [5] [µM] | EC50 [6] [µM] | CC50 [7] [µM]
1 | CCCCCCc1ccc(-c2cn(C/C=C/CP(=O)(OCOC(=O)C(C)(C)C)OCOC(=O)C(C)(C)C)nn2)cc1 | 95 | 16.1 | 10.4 | 5.9 | 43.9 | > 100 | – | –
2 | CC(C)(C)C(=O)OCOP(=O)(C/C=C/Cn1cc(-c2ccc(OC(F)(F)F)cc2)nn1)OCOC(=O)C(C)(C)C | 60.6 | 37.6 | 12.7 | 19.6 | 55.2 | > 100 | – | –
3 | CC(C)(C)C(=O)OCOP(=O)(C/C=C/Cn1cc(-c2ccc(F)cc2)nn1)OCOC(=O)C(C)(C)C | 84.3 | 31.6 | 47 | 61.9 | > 100 | > 100 | – | –
4 | COc1cc(OC)cc(-c2cn(C/C=C/CP(=O)(OCOC(=O)C(C)(C)C)OCOC(=O)C(C)(C)C)nn2)c1 | 20.8 | 68.2 | 86.8 | > 100 | > 100 | > 100 | – | –
5 | CC(C)(C)C(=O)OCOP(=O)(C/C=C/Cn1cc(CO)nn1)OCOC(=O)C(C)(C)C | 78.1 | 57.4 | 87.1 | 73.2 | > 100 | > 100 | 9.9 | 100
6 | CC(C)(C)C(=O)OCOP(=O)(C/C=C/Cn1cc(-c2cccs2)nn1)OCOC(=O)C(C)(C)C | 0.2 | 31.6 | 17.1 | 32.9 | 62.3 | > 100 | – | –
7 | CCCCCCCCc1cn(C/C=C/CP(=O)(OCOC(=O)C(C)(C)C)OCOC(=O)C(C)(C)C)nn1 | 88.7 | 16.8 | 10.3 | 19.8 | > 100 | > 100 | – | –
8 | CC(C)(C)C(=O)OCOP(=O)(C/C=C/Cn1cc(C(N)=O)nn1)OCOC(=O)C(C)(C)C | 86.5 | 52.9 | 80.6 | 62.4 | 70.5 | > 100 | – | –
9 | CC(C)(C)C(=O)OCOP(=O)(C/C=C/Cn1ccc(N)nc1=O)OCOC(=O)C(C)(C)C | 80.4 | > 100 | > 100 | > 100 | 70.4 | > 100 | – | –
10 | CC(C)(C)C(=O)OCOP(=O)(C/C=C/Cn1cc(F)c(N)nc1=O)OCOC(=O)C(C)(C)C | 73.6 | – | – | – | – | – | – | –
11 | COC(=O)c1nccn(C/C=C/CP(=O)(OCOC(=O)C(C)(C)C)OCOC(=O)C(C)(C)C)c1=O | 76.9 | > 100 | > 100 | > 100 | > 100 | > 100 | – | –
12 | CC(C)(C)C(=O)OCOP(=O)(C/C=C/Cn1ccnc(C(N)=O)c1=O)OCOC(=O)C(C)(C)C | 60 | > 100 | > 100 | > 100 | > 100 | > 100 | – | –
13 | CC(C)(C)C(=O)OCOP(=O)(C/C=C/Cn1cnc(C(N)=O)n1)OCOC(=O)C(C)(C)C | 73.9 | 41.8 | 86.8 | 58.3 | > 100 | > 100 | – | –
14 | CC(C)(C)C(=O)OCOP(=O)(C/C=C/Cn1ccnn1)OCOC(=O)C(C)(C)C | 85.9 | 81.8 | 87.9 | 93.1 | > 100 | > 100 | – | –
15 | CC(C)(C)C(=O)OCOP(=O)(C/C=C/Cn1cc(C(=O)O)nn1)OCOC(=O)C(C)(C)C | 53.8 | > 100 | > 100 | > 100 | > 100 | > 100 | – | –
16 | CC(C)(C)C(=O)OCOP(=O)(C/C=C/Cn1cc(-c2ccccc2)nn1)OCOC(=O)C(C)(C)C | 83.1 | 31.6 | 15.6 | 16 | 35.8 | > 100 | – | –
17 | CCCc1ccc(-c2cn(C/C=C/CP(=O)(OCOC(=O)C(C)(C)C)OCOC(=O)C(C)(C)C)nn2)cc1 | 95.6 | 55.3 | 41 | 35.9 | 31.6 | > 100 | – | –
18 | Nc1ccn(C[C@@H](CO)OCP(=O)(O)O)c(=O)n1 [CIDOFOVIR] | – | – | – | – | – | – | – | > 350
19 | Nc1nc(O)c2ncn(COC(CO)CO)c2n1 [GANCICLOVIR] | – | – | – | – | – | – | – | > 350
